Results collected from several papers.
Lines come from different studies, so protocols differ.
Organism: Trypanosoma brucei
Effect on: parasite growth

`c1ccc(CCCN2CCN(CCOC(c3ccccc3)c3ccccc3)CC2)cc1` gave an EC50 of 9300 nM (blood stage).
The inhibition of `COC(=O)C1CCN(C(=O)c2ccc(NCc3cnc4nc(N)nc(N)c4n3)cc2)CC1` is reported as 16% (resazurin; 10 µM; 72 h).
`CNC1CC(c2ccc(Cl)c(Cl)c2)c2ccccc21` (centres unmarked) has an EC50 of 1970 nM (blood stage).
The EC50 of `Cc1nn(C)c(C)c1NS(=O)(=O)c1c(Cl)cc(-c2ccnc(N3CCNCC3)c2)cc1Cl` is reported as 0.6 nM (RHODESIENSE).
The EC50 of `O=C(O)c1ccccc1-c1ccccc1C(=O)Nc1cc2c3ccccc3ccc2c2ccccc12` is reported as 24400 nM (resazurin; 72 h).
With `COC(=O)C1CCN(C(=O)c2ccc(N(C)Cc3cnc4nc(N)nc(N)c4n3)cc2)CC1` the inhibition was 26% (resazurin; 10 µM; 72 h).
`Nc1nc(N)nc(Nc2ccc([As]3SCC(CO)S3)cc2)n1` (centres unmarked) has an IC50 of 7 nM (RHODESIENSE STIB900).
`O=C(O)c1ccccc1-c1ccccc1C(=O)Nc1ccc2c(c1)oc(=O)c1ccccc12` has an EC50 of over 50000 nM (resazurin; 72 h).
